ChEMBL document CHEMBL4118152, “Discovery of Potent and Selective Periphery-Restricted Quinazoline Inhibitors of the Cyclic Nucleotide Phosphodiesterase PDE1” (J Med Chem, 2018)

Key:
[1] = molecular target: Dual specificity calcium/calmodulin-dependent 3',5'-cyclic nucleotide phosphodiesterase 1B (Homo sapiens, UniProt Q01064); experiment: Inhibition of full length recombinant human PDE1B1 using 3',5'-[3H]cAMP as substrate after 30 mins by scintillation proximity assay
Summary of the method: (§1)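 Enzymes were human except PDE6A, which was bovine. Each was assayed with cAMP or cGMP substrate, as appropriate to the enzyme, at concentrations below 1/3 of Km. IC50 values are mean ± SEM from n = 3 or more.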

[2] = molecular target: Rod cGMP-specific 3',5'-cyclic phosphodiesterase subunit alpha (Bos taurus, UniProt P11541); experiment: Inhibition of bovine retina PDE6A using 3',5'-[3H]cGMP as substrate after 30 mins by scintillation proximity assay; summary of the method: as §1
Sequence of Rod cGMP-specific 3',5'-cyclic phosphodiesterase subunit alpha (P11541 whole entry): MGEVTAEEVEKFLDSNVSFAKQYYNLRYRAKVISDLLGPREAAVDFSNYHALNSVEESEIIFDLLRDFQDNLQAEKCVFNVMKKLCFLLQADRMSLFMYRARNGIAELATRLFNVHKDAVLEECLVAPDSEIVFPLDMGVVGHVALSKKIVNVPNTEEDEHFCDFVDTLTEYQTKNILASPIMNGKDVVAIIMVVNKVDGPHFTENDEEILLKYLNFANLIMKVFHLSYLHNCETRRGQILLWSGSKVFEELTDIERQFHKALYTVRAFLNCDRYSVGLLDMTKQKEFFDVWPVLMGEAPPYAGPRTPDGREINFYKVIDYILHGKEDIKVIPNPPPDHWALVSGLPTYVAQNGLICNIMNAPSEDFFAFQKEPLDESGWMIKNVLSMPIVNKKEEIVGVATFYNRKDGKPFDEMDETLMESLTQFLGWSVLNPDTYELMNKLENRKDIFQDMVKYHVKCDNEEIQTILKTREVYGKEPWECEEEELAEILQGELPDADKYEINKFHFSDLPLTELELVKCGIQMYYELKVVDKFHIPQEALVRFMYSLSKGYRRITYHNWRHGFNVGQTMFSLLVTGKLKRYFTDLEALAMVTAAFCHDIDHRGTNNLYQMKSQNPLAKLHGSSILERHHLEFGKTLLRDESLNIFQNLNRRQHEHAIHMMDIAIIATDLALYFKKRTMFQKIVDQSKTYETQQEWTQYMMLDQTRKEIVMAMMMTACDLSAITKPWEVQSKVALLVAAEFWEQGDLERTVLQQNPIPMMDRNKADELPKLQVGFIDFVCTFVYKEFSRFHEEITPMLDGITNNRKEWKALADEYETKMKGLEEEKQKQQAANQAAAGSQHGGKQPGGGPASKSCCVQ

[3] = molecular target: High affinity cAMP-specific and IBMX-insensitive 3',5'-cyclic phosphodiesterase 8B (Homo sapiens, UniProt O95263); experiment: Inhibition of full length recombinant human PDE8B using 3',5'-[3H]cAMP as substrate after 30 mins by scintillation proximity assay; summary of the method: as §1
[4] = molecular target: Dual 3',5'-cyclic-AMP and -GMP phosphodiesterase 11A (Homo sapiens, UniProt Q9HCR9); experiment: Inhibition of full length recombinant human PDE11A4 using 3',5'-[3H]cGMP as substrate after 30 mins by scintillation proximity assay; summary of the method: as §1
Sequence of Dual 3',5'-cyclic-AMP and -GMP phosphodiesterase 11A (Q9HCR9 whole entry): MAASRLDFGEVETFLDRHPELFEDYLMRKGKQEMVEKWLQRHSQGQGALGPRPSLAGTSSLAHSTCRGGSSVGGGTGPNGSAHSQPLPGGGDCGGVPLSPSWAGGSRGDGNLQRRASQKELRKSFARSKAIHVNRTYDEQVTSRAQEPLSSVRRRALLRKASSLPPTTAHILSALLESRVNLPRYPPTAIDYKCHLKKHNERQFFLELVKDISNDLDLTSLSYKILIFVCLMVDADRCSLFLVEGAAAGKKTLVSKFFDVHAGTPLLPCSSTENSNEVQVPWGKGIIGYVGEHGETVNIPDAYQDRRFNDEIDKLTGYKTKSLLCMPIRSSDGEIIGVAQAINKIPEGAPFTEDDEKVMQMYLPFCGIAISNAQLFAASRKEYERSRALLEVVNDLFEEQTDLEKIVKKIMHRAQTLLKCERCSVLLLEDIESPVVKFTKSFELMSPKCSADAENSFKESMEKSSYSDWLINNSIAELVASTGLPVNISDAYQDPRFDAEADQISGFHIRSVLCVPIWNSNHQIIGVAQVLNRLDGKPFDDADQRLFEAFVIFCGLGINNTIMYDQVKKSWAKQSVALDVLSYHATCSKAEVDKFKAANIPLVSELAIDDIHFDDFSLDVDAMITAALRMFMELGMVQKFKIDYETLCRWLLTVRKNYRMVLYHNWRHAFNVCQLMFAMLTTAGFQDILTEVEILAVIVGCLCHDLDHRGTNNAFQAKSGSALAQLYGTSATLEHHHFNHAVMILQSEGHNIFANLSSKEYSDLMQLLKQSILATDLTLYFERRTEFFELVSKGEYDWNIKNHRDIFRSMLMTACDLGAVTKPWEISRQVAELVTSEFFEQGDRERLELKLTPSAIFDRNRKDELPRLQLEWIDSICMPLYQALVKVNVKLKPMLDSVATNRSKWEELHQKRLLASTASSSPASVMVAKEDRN

[5] = species on record: Homo sapiens; experiment: Selectivity ratio of IC50 for full length recombinant human PDE2A1 to IC50 for full length recombinant human PDE1B1
Summary of the method: (§2)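 IC50s were measured against recombinant PDEs, all human except PDE6A (bovine). Each enzyme was given its appropriate cAMP or cGMP substrate at below 1/3 of its Km. IC50s are the mean of n = 3 or more. The selectivity ratio is the IC50 for the other PDE divided by the IC50 for PDE1B1 or PDE1A.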

[6] = species on record: Homo sapiens; experiment: Selectivity ratio of IC50 for full length recombinant human PDE5A1 to IC50 for full length recombinant human PDE1B1; summary of the method: as §2
[7] = species on record: Homo sapiens; experiment: Selectivity ratio of IC50 for full length recombinant human PDE8B to IC50 for full length recombinant human PDE1B1; summary of the method: as §2
[8] = species on record: Homo sapiens; experiment: Selectivity ratio of IC50 for full length recombinant human PDE4D3 to IC50 for full length recombinant human PDE1A; summary of the method: as §2
[9] = species on record: Homo sapiens; experiment: Selectivity ratio of IC50 for full length recombinant human PDE10A1 to IC50 for full length recombinant human PDE1A; summary of the method: as §2
[10] = species on record: Homo sapiens; experiment: Selectivity ratio of IC50 for full length recombinant human PDE11A4 to IC50 for full length recombinant human PDE1A; summary of the method: as §2
[11] = Fraction unbound in Wistar Hannover rat plasma at 1 mg/kg, sc measured at 0.5 hrs post dose by LC-MS/MS analysis; format: ADME, organism-based; settings: in vivo
[12] = Drug uptake in Wistar Hannover rat cerebrospinal fluid at 1 mg/kg, sc measured at 0.5 hrs post dose by LC-MS/MS analysis; format: ADME, organism-based; settings: read-out: Drug uptake
Summary of the method: (§3)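 Rats were dosed subcutaneously at 1 mg/kg. CSF, plasma and brain were sampled at 0.5, 1, 2 and 4 h post dose and analysed for drug concentration. Values are means at each time point.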

[13] = Drug uptake in Wistar Hannover rat cerebrospinal fluid at 1 mg/kg, sc measured at 2 hrs post dose by LC-MS/MS analysis; format: ADME, organism-based; settings: read-out: Drug uptake; summary of the method: as §3
[14] = molecular target: BCRP (ABCG2) (Homo sapiens, UniProt Q9UNQ0); experiment: Substrate activity at BCRP (unknown origin) assessed as efflux ratio; settings: not told
[15] = Fraction unbound in Wistar Hannover rat brain at 1 mg/kg, sc measured at 0.5 to 4 hrs post dose by LC-MS/MS analysis; format: ADME, organism-based
[16] = molecular target: 5-hydroxytryptamine receptor 1A (Homo sapiens) (UniProt P08908); experiment: Inhibition of human 5-HT1A receptor at 10 uM relative to control
[17] = molecular target: Alpha-2B adrenergic receptor (Homo sapiens) (UniProt P18089); experiment: Inhibition of human alpha2B receptor at 10 uM relative to control
[18] = molecular target: High affinity choline transporter 1 (Homo sapiens) (UniProt Q9GZV3); experiment: Displacement of [3H]hemicholinium-3 from recombinant human Choline Transporter at 10 uM after 60 mins by scintillation counting analysis relative to control
Sequence of High affinity choline transporter 1 (Homo sapiens) (Q9GZV3 whole entry): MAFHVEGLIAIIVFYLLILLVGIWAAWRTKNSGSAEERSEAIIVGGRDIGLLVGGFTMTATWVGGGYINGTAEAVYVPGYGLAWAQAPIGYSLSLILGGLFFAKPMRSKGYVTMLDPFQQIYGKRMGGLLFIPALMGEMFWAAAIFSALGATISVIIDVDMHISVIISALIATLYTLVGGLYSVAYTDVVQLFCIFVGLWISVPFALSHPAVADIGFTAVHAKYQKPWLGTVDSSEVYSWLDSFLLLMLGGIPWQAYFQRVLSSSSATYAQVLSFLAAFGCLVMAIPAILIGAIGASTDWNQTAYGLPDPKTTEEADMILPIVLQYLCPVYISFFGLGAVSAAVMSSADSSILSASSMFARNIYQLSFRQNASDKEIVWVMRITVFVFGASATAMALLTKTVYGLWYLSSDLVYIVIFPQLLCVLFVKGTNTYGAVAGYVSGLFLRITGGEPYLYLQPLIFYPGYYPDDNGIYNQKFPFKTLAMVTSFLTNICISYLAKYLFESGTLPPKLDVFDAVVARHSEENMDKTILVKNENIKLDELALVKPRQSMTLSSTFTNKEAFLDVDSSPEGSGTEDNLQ

[19] = molecular target: Prostaglandin G/H synthase 2 (Homo sapiens) (UniProt P35354); experiment: Inhibition of recombinant human cyclooxygenase 2 using arachidonic acid/ADHP as substrate at 10 uM after 5 mins by Fluorimetric method relative to control
[20] = species on record: Homo sapiens; experiment: Inhibition of human delta 2 opioid receptor at 10 uM relative to control
[21] = species on record: Homo sapiens; experiment: Inhibition of human endothelin receptor at 10 uM relative to control
[22] = molecular target: Histamine H1 receptor (Homo sapiens) (UniProt P35367); experiment: Inhibition of human histamine H1 receptor at 10 uM relative to control
Sequence of Histamine H1 receptor (Homo sapiens) (P35367 whole entry): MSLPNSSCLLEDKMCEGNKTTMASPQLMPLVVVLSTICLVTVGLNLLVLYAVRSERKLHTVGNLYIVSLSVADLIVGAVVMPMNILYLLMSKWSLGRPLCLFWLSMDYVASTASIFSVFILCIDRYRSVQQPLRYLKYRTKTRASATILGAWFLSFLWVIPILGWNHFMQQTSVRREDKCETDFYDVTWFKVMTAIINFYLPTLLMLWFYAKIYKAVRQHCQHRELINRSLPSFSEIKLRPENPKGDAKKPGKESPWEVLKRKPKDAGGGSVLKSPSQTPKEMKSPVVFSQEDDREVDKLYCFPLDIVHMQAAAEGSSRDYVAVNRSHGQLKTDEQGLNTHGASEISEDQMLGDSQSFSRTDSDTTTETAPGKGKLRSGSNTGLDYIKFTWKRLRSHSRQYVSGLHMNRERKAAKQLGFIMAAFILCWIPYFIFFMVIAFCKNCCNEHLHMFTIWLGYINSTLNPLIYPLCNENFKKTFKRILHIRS

[23] = molecular target: Muscarinic acetylcholine receptor M1 (Homo sapiens) (UniProt P11229); experiment: Inhibition of human muscarinic M1 receptor at 10 uM relative to control
[24] = molecular target: Muscarinic acetylcholine receptor M4 (Homo sapiens) (UniProt P08173); experiment: Inhibition of human muscarinic M4 receptor at 10 uM relative to control
[25] = molecular target: Muscarinic acetylcholine receptor M5 (Homo sapiens) (UniProt P08912); experiment: Inhibition of human muscarinic M5 receptor at 10 uM relative to control
Sequence of Muscarinic acetylcholine receptor M5 (Homo sapiens) (P08912 whole entry): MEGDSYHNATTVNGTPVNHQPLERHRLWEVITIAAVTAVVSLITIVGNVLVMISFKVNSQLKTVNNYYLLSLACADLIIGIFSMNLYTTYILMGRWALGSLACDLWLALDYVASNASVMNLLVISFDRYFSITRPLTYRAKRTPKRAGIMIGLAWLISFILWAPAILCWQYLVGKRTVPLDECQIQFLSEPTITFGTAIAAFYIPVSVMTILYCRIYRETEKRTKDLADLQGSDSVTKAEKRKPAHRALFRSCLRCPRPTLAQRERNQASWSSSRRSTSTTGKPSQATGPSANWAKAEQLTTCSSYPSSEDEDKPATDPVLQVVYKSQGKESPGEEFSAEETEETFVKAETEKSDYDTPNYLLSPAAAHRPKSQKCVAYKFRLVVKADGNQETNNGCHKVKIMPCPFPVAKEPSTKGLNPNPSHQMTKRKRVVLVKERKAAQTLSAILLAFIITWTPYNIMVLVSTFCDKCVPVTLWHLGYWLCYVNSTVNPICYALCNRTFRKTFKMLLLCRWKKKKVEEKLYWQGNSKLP

[26] = molecular target: Mitogen-activated protein kinase 14 (Homo sapiens) (UniProt Q16539); experiment: Inhibition of recombinant human p38 alpha using Ulight-CFFKNIVTPRTPPPSQGK-amide as substrate at 10 uM after 30 mins in presence of ATP by LANCE method relative to control
Sequence of Mitogen-activated protein kinase 14 (Homo sapiens) (Q16539 whole entry): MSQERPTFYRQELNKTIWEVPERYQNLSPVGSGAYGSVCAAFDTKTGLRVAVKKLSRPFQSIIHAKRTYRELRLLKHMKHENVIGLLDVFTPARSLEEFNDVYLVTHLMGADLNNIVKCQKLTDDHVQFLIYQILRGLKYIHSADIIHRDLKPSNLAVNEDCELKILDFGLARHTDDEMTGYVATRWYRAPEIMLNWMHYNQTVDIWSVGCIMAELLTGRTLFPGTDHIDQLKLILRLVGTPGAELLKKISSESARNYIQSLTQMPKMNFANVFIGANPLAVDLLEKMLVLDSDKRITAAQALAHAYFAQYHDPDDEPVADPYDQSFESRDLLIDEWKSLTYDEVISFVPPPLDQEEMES

[27] = molecular target: Vascular endothelial growth factor receptor 1 (Homo sapiens) (UniProt P17948); experiment: Inhibition of recombinant human VEGFR1 using Ulight-TK peptide as substrate at 10 uM after 15 mins in presence of ATP by LANCE method relative to control
[28] = molecular target: CYP3A4 (Homo sapiens, UniProt P08684); experiment: Inhibition of CYP3A4 (unknown origin) at 10 uM relative to control; format: ADME
[29] = molecular target: Melanocortin receptor 3 (Homo sapiens) (UniProt P41968); experiment: Inhibition of human Melanocortin 3 receptor at 10 uM relative to control
[30] = molecular target: Somatostatin receptor type 4 (Homo sapiens) (UniProt P31391); experiment: Inhibition of human Somatostatin 4 receptor at 10 uM relative to control
[31] = molecular target: Androgen receptor (Homo sapiens) (UniProt P10275); experiment: Inhibition of human Androgen receptor at 10 uM relative to control
[32] = molecular target: Prostaglandin G/H synthase 1 (Homo sapiens) (UniProt P23219); experiment: Inhibition of recombinant human Cyclooxygenase 1 using arachidonic acid/ADHP as substrate at 10 uM after 3 mins by Fluorimetric method relative to control
Sequence of Prostaglandin G/H synthase 1 (Homo sapiens) (P23219 whole entry): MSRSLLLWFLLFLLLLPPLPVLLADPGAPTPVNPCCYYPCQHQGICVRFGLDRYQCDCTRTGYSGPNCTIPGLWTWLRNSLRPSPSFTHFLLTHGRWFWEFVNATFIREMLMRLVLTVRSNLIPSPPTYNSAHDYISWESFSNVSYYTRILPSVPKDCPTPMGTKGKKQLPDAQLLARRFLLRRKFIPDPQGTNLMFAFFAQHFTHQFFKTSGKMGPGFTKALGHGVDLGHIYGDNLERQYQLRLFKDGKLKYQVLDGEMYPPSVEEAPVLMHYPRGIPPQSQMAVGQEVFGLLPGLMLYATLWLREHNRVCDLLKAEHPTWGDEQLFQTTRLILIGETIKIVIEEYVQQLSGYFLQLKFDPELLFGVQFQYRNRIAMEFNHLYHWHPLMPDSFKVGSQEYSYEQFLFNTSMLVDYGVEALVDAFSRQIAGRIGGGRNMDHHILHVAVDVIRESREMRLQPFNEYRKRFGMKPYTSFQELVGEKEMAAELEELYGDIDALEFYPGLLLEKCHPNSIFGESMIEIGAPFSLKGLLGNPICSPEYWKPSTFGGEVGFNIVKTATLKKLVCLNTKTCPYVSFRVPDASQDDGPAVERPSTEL

[33] = molecular target: MAO-A (Homo sapiens, UniProt P21397); experiment: Inhibition of human MAO-A at 10 uM relative to control
Sequence of MAO-A (P21397 whole entry): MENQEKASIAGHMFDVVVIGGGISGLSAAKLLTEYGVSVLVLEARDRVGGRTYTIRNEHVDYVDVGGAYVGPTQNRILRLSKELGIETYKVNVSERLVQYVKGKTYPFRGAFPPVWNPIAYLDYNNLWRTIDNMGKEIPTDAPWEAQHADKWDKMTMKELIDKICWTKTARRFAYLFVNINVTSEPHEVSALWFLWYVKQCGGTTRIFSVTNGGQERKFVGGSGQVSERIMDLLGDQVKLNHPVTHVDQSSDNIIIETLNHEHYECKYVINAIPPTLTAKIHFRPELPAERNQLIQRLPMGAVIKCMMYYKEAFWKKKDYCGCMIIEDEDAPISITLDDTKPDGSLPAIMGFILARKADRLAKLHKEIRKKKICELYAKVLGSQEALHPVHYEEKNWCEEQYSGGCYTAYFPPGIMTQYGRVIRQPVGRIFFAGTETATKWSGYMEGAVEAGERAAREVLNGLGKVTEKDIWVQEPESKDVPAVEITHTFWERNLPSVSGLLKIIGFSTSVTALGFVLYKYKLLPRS

[34] = species on record: Mus musculus; experiment: Inhibition of mouse brain rolipram binding site assessed as [3H]rolipram uptake at 10 uM after 60 mins by scintillation counting analysis relative to control
[35] = species on record: Homo sapiens; experiment: Inhibition of human phencyclidine receptor at 10 uM relative to control

SMILES: COc1ccc2c(N[C@@H](C)Cc3cc(C)[nH]n3)ncnc2c1OC
- IC50 [1]: 0.0091 µM
- IC50 [2]: > 0.142 µM
- IC50 [3]: 15.5 µM
- IC50 [4]: 34.7 µM
- Ratio IC50 [5]: 5230
- Ratio IC50 [6]: 5970
- Ratio IC50 [7]: 1700
- Ratio IC50 [8]: 626
- Ratio IC50 [9]: 10
- Ratio IC50 [10]: 826
- Cp(f) [11]: 171 nM
- concentration at 0.5 h [12]: 21 nM
- concentration at 2 h [13]: 8 nM
- efflux ratio [14]: 84
- fraction unbound [15]: 0.2
- inhibition [16]: < 50%
- inhibition [17]: < 50%
- inhibition [18]: < 50%
- inhibition [19]: < 50%
- inhibition [20]: < 50%
- inhibition [21]: < 50%
- inhibition [22]: < 50%
- inhibition [23]: < 50%
- inhibition [24]: < 50%
- inhibition [25]: < 50%
- inhibition [26]: < 50%
- inhibition [27]: < 50%
- inhibition at 10 µM [28]: < 50%
- inhibition [29]: < 50%
- inhibition [30]: < 50%
- inhibition [31]: < 50%
- inhibition [32]: < 50%
- inhibition at 10 µM [33]: < 50%
- inhibition [34]: < 50%
- inhibition [35]: < 50%
